Measurements as given in ChEMBL document CHEMBL1146084, “Discovery of orally efficacious melanin-concentrating hormone receptor-1 antagonists as antiobesity agents. Synthesis, SAR, and biological evaluation of bicyclo[3.1.0]hexyl ureas” (J Med Chem, 2006).
pKi: −log10 of the molar value. Activity calls are given as the source filed them. The rule behind the calls is not given here.

Experiments:
[1] = (§1) AUC (0-24h) in rat at 10 mg/kg, po; type: ADME, organism-based, Plasma; set-up: time < 24 hr, dose 10 mg/kg, route oral; settings: plasma
[2] = test system: Mus musculus; experiment: Reduction of food intake in orally dosed C57BL/6N DIO mouse after 24 hrs at 30 mg/kg relative to control; type: functional
Summary of the method: (§2)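 Male C57Bl/6NCrl:BR mice made obese on a 45%-fat diet, individually housed, 12 h light/dark, 22 °C; acclimated to oral 20% hydroxypropyl-β-cyclodextrin vehicle for 2-3 days. Single oral 30 mg/kg dose in 20% HPβCD; food intake weighed to 0.01 g at 2, 6 and 24 h, expressed as % of vehicle ± SEM.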

[3] = Ratio of drug level in brain against plasma in rat after 6 hrs at 10 mg/kg, po; type: ADME, organism-based; set-up: dose 10 mg/kg, route oral
[4] = target: Melanin-concentrating hormone receptor 1 (Mus musculus) (UniProt Q8JZL2); experiment: Receptor occupancy ex vivo by displacement of [125I]S36057 binding from MCHR1 in C57BL/6N mouse brain after 6 hrs at 30 mg/kg, po; type: functional, organism-based; set-up: dose 30 mg/kg
Summary of the method: (§3)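 Male C57Bl/6NCrl:BR mice given vehicle (HPβCD) or compound orally; killed by CO2 at 6 or 24 h post-dose (chronic studies: 24 h after last daily dose, n = 3/group). 16 µm frozen caudate putamen sections incubated 30 min at room temperature with 700 pM [125I]-S36057 in MCH-R1 binding buffer; 1 µM MCH defines nonspecific binding. Phosphorimager quantitation; % inhibition versus vehicle.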

[5] = target: T1, Melanin-concentrating hormone receptor 1 (Homo sapiens, UniProt Q99705); experiment: Inhibition of MCH-mediated calcium influx in CHO cells expressing human MCHR1 by FLIPR assay; type: functional, cell-based
Summary of the method: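 After two washes, treated with vehicle (buffer, 2% DMSO) or compound, then stimulated with 30 nM MCH; intracellular Ca²⁺ change read by FLIPR.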

[6] = target: T1, Melanin-concentrating hormone receptor 1; experiment: Displacement of [125I]MCH from human MCHR1 expressed in CHO cell; type: cell-based
[7] = test system: Mus musculus; experiment: Change in body weight of C57BL/6N DIO mouse relative to control after 5 days at 30 mg/kg, po; type: functional
Summary of the method: (§4)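 DIO male C57Bl/6NCrl:BR mice (45%-fat diet, individually housed), acclimated to vehicle dosing, given compound orally once daily in 20% HPβCD for 5 or 28 days, n = 11/group. Body weight (to 0.1 g) and food intake from preweighed 3-3.5 g pellets (to 0.01 g) recorded daily; cumulative intake and % weight change at endpoint versus vehicle, ± SEM.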

[8] = test system: Rattus norvegicus; experiment: AUC (0-6h) in rat at 10 mg/kg, po; type: ADME, organism-based, Plasma; set-up: time < 6 hr, dose 10 mg/kg, route oral; settings: in vivo, 6 h
[9] = test system: Mus musculus; experiment: Reduction of cumulative food intake in C57BL/6N DIO mouse relative to control after 28 days at 10 mg/kg, po; type: functional; summary of the method: as §4
[10] = test system: Mus musculus; experiment: Change in body weight of C57BL/6N DIO mouse relative to control after 5 days at 10 mg/kg, po; type: functional; summary of the method: as §4
[11] = test system: Rattus norvegicus; experiment: Volume of distribution in rat at 10 mg/kg, iv or po; type: ADME, organism-based; set-up: dose 10 mg/kg, route oral; settings: in vivo
[12] = target: Melanin-concentrating hormone receptor 1 (Mus musculus) (UniProt Q8JZL2); experiment: Receptor occupancy ex vivo by displacement of [125I]S36057 binding from MCHR1 in C57BL/6N mouse brain after 24 hrs at 30 mg/kg, po; type: functional, organism-based; set-up: dose 30 mg/kg; summary of the method: as §3
[13] = test system: Mus musculus; experiment: Reduction of cumulative food intake in C57BL/6N DIO mouse relative to control after 5 days at 10 mg/kg, po; type: functional; summary of the method: as §4
[14] = test system: Mus musculus; experiment: Change in body weight of C57BL/6N DIO mouse relative to control after 28 days at 30 mg/kg, po; type: functional; summary of the method: as §4
[15] = target: Melanin-concentrating hormone receptor 1 (Mus musculus) (UniProt Q8JZL2); settings: C57BL/6N, Brain, 10 mg/kg
[16] = test system: Rattus norvegicus; experiment: as §1; type: ADME, organism-based, Plasma; set-up: time < 24 hr, dose 10 mg/kg, route oral; settings: in vivo, 24 h
[17] = test system: Mus musculus; experiment: Reduction of food intake in orally dosed C57BL/6N DIO mouse after 2 hrs at 30 mg/kg relative to control; type: functional; settings: route oral; summary of the method: as §2
[18] = test system: Mus musculus; experiment: Reduction of cumulative food intake in C57BL/6N DIO mouse relative to control after 5 days at 30 mg/kg, po; type: functional; summary of the method: as §4
[19] = test system: Rattus norvegicus; experiment: Bioavailability in rat at 10 mg/kg, iv or po; type: ADME, organism-based; settings: in vivo
[20] = Half life in rat at 10 mg/kg, iv; type: ADME, organism-based; set-up: dose 10 mg/kg, route intravenous; settings: in vivo
[21] = test system: Mus musculus; experiment: Change in body weight of C57BL/6N DIO mouse relative to control after 28 days at 10 mg/kg, po; type: functional; summary of the method: as §4
[22] = test system: Mus musculus; experiment: Reduction of food intake in orally dosed C57BL/6N DIO mouse after 6 hrs at 30 mg/kg relative to control; type: functional; settings: route oral; summary of the method: as §2
[23] = test system: Mus musculus; experiment: Reduction of cumulative food intake in C57BL/6N DIO mouse relative to control after 28 days at 30 mg/kg, po; type: functional; summary of the method: as §4

T1 sequence (Q99705 whole entry): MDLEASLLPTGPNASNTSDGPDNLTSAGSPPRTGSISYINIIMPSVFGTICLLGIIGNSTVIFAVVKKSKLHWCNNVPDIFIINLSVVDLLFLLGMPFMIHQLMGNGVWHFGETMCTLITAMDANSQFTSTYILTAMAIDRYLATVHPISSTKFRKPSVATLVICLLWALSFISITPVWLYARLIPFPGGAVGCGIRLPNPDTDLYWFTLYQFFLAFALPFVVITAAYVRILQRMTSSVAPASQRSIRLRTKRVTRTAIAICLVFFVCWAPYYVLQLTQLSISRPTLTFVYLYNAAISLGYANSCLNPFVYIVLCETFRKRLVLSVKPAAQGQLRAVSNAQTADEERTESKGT
Sequence of Melanin-concentrating hormone receptor 1 (Mus musculus) (Q8JZL2 whole entry): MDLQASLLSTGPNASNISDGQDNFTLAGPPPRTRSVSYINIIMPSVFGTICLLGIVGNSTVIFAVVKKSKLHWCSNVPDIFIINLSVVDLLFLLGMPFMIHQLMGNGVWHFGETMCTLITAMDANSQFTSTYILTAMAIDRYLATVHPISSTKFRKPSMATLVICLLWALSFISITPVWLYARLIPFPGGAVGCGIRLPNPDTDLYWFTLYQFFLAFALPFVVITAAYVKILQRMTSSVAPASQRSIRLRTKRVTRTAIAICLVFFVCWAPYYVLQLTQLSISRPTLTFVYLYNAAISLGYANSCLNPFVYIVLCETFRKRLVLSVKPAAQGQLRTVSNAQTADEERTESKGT

For `N#Cc1cccc([C@]23CC[C@@H](N(CCN4CC[C@@H](O)C4)C(=O)Nc4ccc(F)c(Cl)c4)C[C@H]2C3)c1`, the AUC(0-t) at 24 h [1] was 14 µM·h, the Activity [2] was “inactive” and the Kp at 6 h [3] was 0.7. The Activity [4] was 58%.
In the case of `N#Cc1cccc([C@]23CC[C@@H](N(CCN4CC[C@H](O)C4)C(=O)Nc4ccc(F)c(C(F)(F)F)c4)C[C@H]2C3)c1`, the AUC(0-t) at 24 h [1] was 16.4 µM·h, the Kb [5] was 11 nM and the Activity [2] was “Active”. It also gave a Kp at 6 h [3] of 1.1, a pKi [6] of 7.82 and an Activity [4] of 73%.
For `CN1CCN(CCCN(C(=O)Nc2ccc(F)c(C(F)(F)F)c2)[C@@H]2CC[C@]3(c4ccc(C#N)cc4)C[C@H]23)CC1` (relative stereo), the Activity [7] was -6.04%, the AUC [8] was 642 ng·h/mL and the Activity [9] was 87 g. It also gave an Activity [10] of -2.26%, a Vdss [11] of 5.6 L/kg and an Activity [12] of 58%. For the same compound, the Activity [13] was 14.9 g, the Activity [14] was -9.83% and the inhibition [15] was over 65%. The AUC [16] was 3.9 µM·h, the “Food intake (% of vehicle)” value [17] was 77.3% and the Activity [18] was 11.7 g. The Kb [5] was 1.9 nM, the “Food intake (% of vehicle control)” value ([2]; route oral) was 78.1% and the F [19] was 27%. The pKi [6] was 8.57, the half-life [20] was 240 min and the Activity [21] was -1.48%. For the same compound, the Activity [4] was 99%, the “Food intake (% of vehicle control)” value [22] was 76% and the Activity [23] was 79.4 g.
